# Results gathered from unrelated publications.
# Lines come from different studies, so protocols differ.
SMILES,target or system,assay,system,conditions,endpoint,result
CC1COc2ccccc2N1C(=O)C(Cl)Cl (stereo not shown),,metabolic stability,"female monkey, liver microsomes","5 µM, pH 7.4",microsomal CLint,1400 µL/min/mg
O=C(CCCCCCC(=O)Nc1ccc(CC[18F])cc1)NO,,,"male nude mouse, stomach","intravenous, 1 h, tumour-bearing",tracer uptake,1.5 %ID/g
CCc1cc(/C(C)=N/OCc2ccc(C3CCCCC3)c(C(F)(F)F)c2)ccc1CN1CC(C(=O)O)C1,"Cytochrome P450 2E1 (CYP2E1, Homo sapiens, UniProt P05181)","enzyme activity, inhibitor","human, liver microsomes","100 µM, 20 min",inhibition,32.6%
O=c1[nH]c2c(-c3ccccc3)csc2c(=O)n1O,HFF,"cell growth or viability, MTS",,"10 µM, 7 days",viability,130%
Nc1ccc(C=Cc2ccc([125I])cc2)cc1,,,"Swiss mouse, brain","intravenous, 5 µCi, 2 h",tracer uptake,1.12 %ID/g
Cc1c(C(=O)O)sc2[nH]c(=O)n(O)c(=O)c12,HFF,"cell growth or viability, MTS",,"10 µM, 7 days",viability,94%
CC(C)(C)OC(=O)CN1C(=O)Cc2c([nH]c3ccc(Br)cc23)-c2ccc(Cl)cc21,J774,"cell growth or viability, WST-1",,24 h,CC50,≤ 100 µM
CCN(CC)C(=O)[C@@]1(c2ccccc2)C[C@H]1CN,,,"male cynomolgus monkey, plasma","oral, 30 mg/kg",Cmax,5020 ng/mL
CC(C)(C)NC(=O)CN1C(=O)Cc2c([nH]c3ccc(Br)cc23)-c2ccc(Cl)cc21,J774,"cell growth or viability, WST-1",,24 h,CC50,≥ 100 µM
CN(C(=O)n1cnc(-c2ccc[n+]([O-])c2)c1)C1CCCCC1,,,"male cynomolgus monkey, plasma","oral, 0.1 mg/kg",Cmax,37.1 ng/mL
O=c1[nH]c2sc3c(c2c(=O)n1O)CCN(Cc1ccccc1)C3,HFF,"cell growth or viability, MTS",,"10 µM, 7 days",viability,104%
O=C(CN1C(=O)Cc2c([nH]c3ccc(Br)cc23)-c2ccc(Cl)cc21)N1CCCC1,J774,"cell growth or viability, WST-1",,24 h,CC50,≤ 100 µM
O=c1[nH]c2scc(-c3ccccc3)c2c(=O)n1O,HFF,"cell growth or viability, MTS",,"10 µM, 7 days",viability,90%
Cn1ccc(COc2cnc(C(N)=O)cc2-c2ccc(O[11CH3])cc2F)n1,,,"male mouse, pancreas","intravenous, 2.5 MBq, 1 h",tracer uptake,5.87 %ID/g
O=c1[nH]c2cc(-c3ccccc3)sc2c(=O)n1O,HFF,"cell growth or viability, MTS",,"10 µM, 7 days",viability,85%
CCN(CC)C(=O)CN1C(=O)Cc2c([nH]c3ccc(Br)cc23)-c2ccc(Cl)cc21,J774,"cell growth or viability, WST-1",,24 h,CC50,≥ 100 µM
